# Calls of active or inactive are those of the source.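 How the source made its calls, unless noted: active means viability at or below 10% of carrier control in both of two separate runs; inconclusive means viability at or below 10% in only one of the two runs; inactive means the rest.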
# What was measured:
# [1] = reducers of endogenous Her2 protein level, primary screen, SKBR3 breast tumor cells, AlphaScreen, ATP viability (AID 461;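 active means Her2 level under about 52% in both replicate screens, with viability over 70% of control, limit read from the data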;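 on Her2 level: lower value means less Her2 protein in the cells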;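 on viability: percent of carrier control wells set as 100% viability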); details: 18-24 h, measured here: SKBR3 viability, ATP luminescence, at 10 µM
# [2] = molecular target: Receptor tyrosine-protein kinase erbB-2 (Homo sapiens) (UniProt P04626); test: as above; details: 18-24 h, at 10 µM, stronger effect = lower value
# [3] = SK-BR-3 cell growth inhibitors, pilot screen, 24 h, human (AID 572); details: SK-BR-3 viability, CellTiter-Glo luminescence, at 10 µM, stronger effect = lower value;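 further: compound exposure lasted between 18 and 24 h rather than exactly 24 h; 100% = carrier-treated control wells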
# [4] = HUVEC growth inhibition – cell-based, human, primary screen (AID 575;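 active means viability at or below 30% in both replicate assays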;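 further: 100% = median of untreated cell wells with 0.1% DMSO on each plate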); details: HUVEC proliferation, CellTiter-Glo luminescence, 72 h; at 10 µM; stronger effect = lower value
# How it was run: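 system = HUVEC primary cells | amount = 1250 cells/well | buffer or medium = supplemented EBM, 2% fetal bovine serum | dosing = single-point 10 µM, DMSO 0.1% final | times = 72 h compound incubation | detection = CTG luminescence | read-out = % viability relative to median vehicle-well signal on each plate | control set = vehicle and MePR control wells | format = collagen-coated 384-well format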
# [5] = growth inhibitors of H69AR lung tumor, primary screen, human, duplicate replicates (AID 580;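 active means viability at or under a set limit in both replicates, limit being median viability minus 3 SD, cut at about 48% in these data, passing the limit was not always enough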;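 further: 100% = mean luminescence of untreated wells and 0% = no signal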); details: H69AR lung tumor cells viability, ATP luminescence, 72 h; at 10 µM; stronger effect = lower value
# [6] = reversal of MRP1-mediated doxorubicin resistance, pilot screen, H69AR cells, doxorubicin co-treatment (AID 601;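 active means viability loss from added drug above about 55%, and viability with drug at most 40%, in both replicates, limit read from the data, passing the limit was not always enough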); details: CellTiter-Glo, 72 h, at 10 µM; for differential viability (reversal): stronger effect = higher value
# [7] = 384-well plate pilot, post-Golgi transport modulator project, inhibition of yeast transport mutant growth (AID 636; in the data active means inhibition above about 31%); details: absorbance 615 nm, about 18 h, stronger effect = higher value
# [8] = growth suppression of yeast trafficking mutant, preliminary HTS, modulators of trafficking downstream of Golgi apparatus project, 1536-format plate, OD 615 nm (AID 637; in the data active means inhibition above about 30%); details: yeast transport mutant growth, absorbance 615 nm, 18 h; stronger effect = higher value
# [9] = H69AR cells + 2 uM doxorubicin, measured here: viability with 2 uM doxorubicin, stronger effect = lower value
# [10] = H69AR cells, compound alone cytotoxicity
# Receptor tyrosine-protein kinase erbB-2 (Homo sapiens), sequence (P04626 whole entry, looked up): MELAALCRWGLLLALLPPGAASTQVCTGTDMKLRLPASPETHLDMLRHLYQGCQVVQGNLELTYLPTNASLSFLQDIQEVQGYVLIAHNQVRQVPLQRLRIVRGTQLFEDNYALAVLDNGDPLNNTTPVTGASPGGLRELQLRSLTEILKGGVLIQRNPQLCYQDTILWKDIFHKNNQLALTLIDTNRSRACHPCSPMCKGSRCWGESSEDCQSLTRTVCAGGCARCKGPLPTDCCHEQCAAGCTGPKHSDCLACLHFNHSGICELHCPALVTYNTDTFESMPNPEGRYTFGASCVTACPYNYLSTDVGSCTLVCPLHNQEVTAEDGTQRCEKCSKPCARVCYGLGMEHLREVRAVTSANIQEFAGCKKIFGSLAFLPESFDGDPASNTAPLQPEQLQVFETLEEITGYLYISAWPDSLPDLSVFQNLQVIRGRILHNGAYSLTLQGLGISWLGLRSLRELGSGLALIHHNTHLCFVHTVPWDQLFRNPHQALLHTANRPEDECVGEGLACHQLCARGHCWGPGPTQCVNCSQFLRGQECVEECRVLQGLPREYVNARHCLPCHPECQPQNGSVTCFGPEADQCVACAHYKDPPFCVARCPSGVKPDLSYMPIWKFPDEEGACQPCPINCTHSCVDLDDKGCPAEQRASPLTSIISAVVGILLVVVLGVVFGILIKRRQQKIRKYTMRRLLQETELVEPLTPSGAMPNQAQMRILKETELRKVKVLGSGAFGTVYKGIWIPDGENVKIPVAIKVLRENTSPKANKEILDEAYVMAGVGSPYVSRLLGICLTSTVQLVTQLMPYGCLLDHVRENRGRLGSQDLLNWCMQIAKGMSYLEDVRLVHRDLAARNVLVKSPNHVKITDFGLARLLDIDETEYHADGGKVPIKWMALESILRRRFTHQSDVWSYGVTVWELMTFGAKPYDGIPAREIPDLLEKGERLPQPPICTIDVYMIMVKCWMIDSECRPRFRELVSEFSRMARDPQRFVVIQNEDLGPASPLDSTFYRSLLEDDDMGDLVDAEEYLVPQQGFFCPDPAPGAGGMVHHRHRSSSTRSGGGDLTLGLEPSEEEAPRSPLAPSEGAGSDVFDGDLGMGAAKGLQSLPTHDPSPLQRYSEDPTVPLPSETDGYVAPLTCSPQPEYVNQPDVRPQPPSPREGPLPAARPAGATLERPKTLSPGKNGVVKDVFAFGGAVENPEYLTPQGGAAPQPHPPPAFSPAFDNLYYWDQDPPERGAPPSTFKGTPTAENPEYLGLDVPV
SMILES,viability [1] [%],Her2 level [2],viability [3],viability [4],viability [5],differential viability (reversal) ([6]; H69AR cells + 2 uM doxorubicin),"viability [6, 9] [%]","viability [6, 10] [%]",inhibition [7],inhibition [8]
Cc1ccccc1-c1nc(CS(=O)(=O)CC(=O)NCc2ccc3c(c2)OCO3)c(C)o1,99,89% (inactive),99% (inactive),87.3% (inactive),87.8% (inactive),2.28% (inactive),85.5,87.8,-4.53% (inactive),3.61% (inactive)
CCCCN(Cc1cc2cc(OC)ccc2[nH]c1=O)C(=O)COc1ccccc1,73,79% (inactive),73% (inactive),108% (inactive),93.6% (inactive),-4.48% (inactive),98.1,93.6,-0.13% (inactive),0.82% (inactive)
COc1ccc2cnn(-c3ccccc3)c(=O)c2c1OC,98,91% (inactive),98% (inactive),126% (inactive),103% (inactive),18.2% (inactive),84.6,103,-1.71% (inactive),1.64% (inactive)
COc1ccc(C2C3=C(CC(C)(C)CC3=O)Oc3ncn4nc(-c5cccnc5)nc4c32)cc1 (stereo not given),96,84.5% (inactive),96% (inactive),108% (inactive),105% (inactive),14.3% (inactive),90.9,105,-9.05% (inactive),0% (inactive)
CCn1c(=S)ccc2ccc(OC)cc21,88.5,114% (inactive),88.5% (inactive),98.7% (inactive),101% (inactive),13.2% (inactive),87.6,101,-5.14% (inactive),-7.46% (inactive)
O=C1CSC(=Nc2ccc(O)cc2)N1c1ccc(O)cc1,93,89.5% (inactive),93% (inactive),89.2% (inactive),91.4% (inactive),9.79% (inactive),81.6,91.4,-7.07% (inactive),-1.64% (inactive)
O=C(Cn1ccc2ccccc2c1=O)NCCC(=O)NC1CCN(Cc2ccccc2)CC1,58,106% (inactive),58% (inactive),107% (inactive),100% (inactive),17.5% (inactive),82.8,100,3.29% (inactive),-4.91% (inactive)
Cc1ccccc1NC(=O)N1C2CCCC1CC(NC(=O)C1CC1)C2 (stereo not given),104,95% (inactive),104% (inactive),94% (inactive),104% (inactive),10.3% (inactive),93.9,104,-7.07% (inactive),9.02% (inactive)
Cc1nnc(SCC(=O)N(C(C)C)C(C)C)nc1C,75.5,88.5% (inactive),75.5% (inactive),95% (inactive),103% (inactive),10.3% (inactive),93.2,103,-5.6% (inactive),-1.31% (inactive)
O=S(=O)(Nc1cccc2ncccc12)c1cccs1,256,13% (active),256% (inactive),23.9% (active),1.71% (active),0.345% (inactive),1.37,1.71,0.92% (inactive),6.19% (inactive)
CC(NC(=O)c1ccc(F)cc1)C(c1cccs1)N1CCN(C)CC1 (stereo not given),90.5,86.5% (inactive),90.5% (inactive),98% (inactive),91.9% (inactive),0.16% (inactive),91.7,91.9,-6% (inactive),3.44% (inactive)
CC(=O)c1cccc(S(=O)(=O)NCC(c2ccco2)N2CCCCC2)c1 (stereo not given),101,80% (inactive),101% (inactive),96% (inactive),99.4% (inactive),11.9% (inactive),87.5,99.4,-0.91% (inactive),-7.3% (inactive)
CCCn1c(N2CCN(CC(=O)Nc3ccc4c(c3)OCCO4)CC2)nc2ccccc21,88.5,96% (inactive),88.5% (inactive),87.4% (inactive),88.9% (inactive),0.63% (inactive),88.3,88.9,-6.18% (inactive),4.59% (inactive)
Cc1cc2oc(=O)cc(C)c2c(=O)o1,101,136% (inactive),101% (inactive),94.8% (inactive),108% (inactive),11.2% (inactive),96.6,108,2.5% (inactive),-3.83% (inactive)
CC(C)CCNC(=O)C1CCN(C(=O)N(C)C)CC1,104,125% (inactive),104% (inactive),108% (inactive),98.8% (inactive),5% (inactive),93.8,98.8,-1.41% (inactive),-1.33% (inactive)
Cc1csc(NC(=O)c2ccco2)n1,102,83.5% (inactive),102% (inactive),82.9% (inactive),83.3% (inactive),1.88% (inactive),81.4,83.3,-3.46% (inactive),-5.5% (inactive)
CC(=O)Nc1ccccc1OCc1nnc(-c2cccs2)o1,97,93% (inactive),97% (inactive),82.1% (inactive),98.1% (inactive),15.9% (inactive),82.1,98.1,-2.86% (inactive),-3.97% (inactive)
CCOc1ccc2nc(SCC(=O)N3CCCCCC3)c(C#N)cc2c1,95,82.5% (inactive),95% (inactive),87.5% (inactive),86.2% (inactive),-3.21% (inactive),89.4,86.2,-5.87% (inactive),3.28% (inactive)
CC1(C)Cc2cccc(OCC(O)CN3CCN(c4ccccn4)CC3)c2O1 (stereo not given),84,94% (inactive),84% (inactive),86.1% (inactive),70.3% (inactive),-17.7% (inactive),88,70.3,-3.38% (inactive),-7.3% (inactive)
O=C(COc1ccccc1)NCCSCc1ccco1,109,98.5% (inactive),109% (inactive),104% (inactive),89.3% (inactive),9.83% (inactive),79.4,89.3,-6.49% (inactive),-5.67% (inactive)
CCOC(=O)c1[nH]c2ccc(Br)cc2c1NC(=O)CNC,93,99.5% (inactive),93% (inactive),101% (inactive),87.3% (inactive),-0.115% (inactive),87.5,87.3,-2.37% (inactive),8.85% (inactive)
O=C(CCc1nc2ccccc2s1)OCC(=O)N1CCN(C(=O)c2ccco2)CC1,117,93.5% (inactive),117% (inactive),91.1% (inactive),90.5% (inactive),3.61% (inactive),86.8,90.5,-5.41% (inactive),-0.48% (inactive)
Cn1c(=O)n(C)c2cc(CNc3ccc(N4CCOCC4)c(C(=O)O)c3)ccc21,107,89.5% (inactive),107% (inactive),113% (inactive),89.6% (inactive),-2.67% (inactive),92.2,89.6,-3.33% (inactive),0.49% (inactive)
CCCCCc1c(C)nc(Nc2nc(C)c3cc(OC)ccc3n2)[nH]c1=O,92.5,85.5% (inactive),92.5% (inactive),55.2% (inactive),78% (inactive),22.3% (inactive),55.7,78,-7.7% (inactive),11.1% (inactive)
O=C(O)CCc1ccc(-c2ccc(F)cc2)n1CC(=O)O,94.5,87% (inactive),94.5% (inactive),106% (inactive),98% (inactive),10.8% (inactive),87.2,98,-7.12% (inactive),-1.43% (inactive)
O=C(C1CCCCC1)N1CCC(c2nc3c(nnn3Cc3c(F)cccc3Cl)c(=O)[nH]2)CC1,87.5,96.5% (inactive),87.5% (inactive),85.2% (inactive),71.3% (inactive),48.4% (inactive),22.9,71.3,-3.77% (inactive),-6.39% (inactive)
